APOBEC3G inh = blocks human APOBEC3G single-stranded DNA deamination; 330,000 tested, 0.28% active; inhibition, % at 20 µM; Q9HC16; recombinant A3G, ssDNA deamination FAM/TAMRA fluorescence;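 active = inhibition of at least 40% at 20 µM, with no more than 30% in the related APOBEC3A deaminase screen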;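 note: plate controls were DMSO wells with A3G for no effect and wells lacking A3G enzyme for full effect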
PfGluPho inh = PfG6PD (Plasmodium falciparum) enzyme inhibition; PfGluPho enzyme, NADPH resazurin-diaphorase fluorescence; inhibition, % at 20 µM; 350,000 tested, 0.78% active;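 active = inhibition reaching at least a set limit at 20 µM in the primary screen, cut at about 59% in these data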;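 note: 0% = DMSO wells with substrate and 100% = DMSO wells lacking glucose-6-phosphate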
HKDC1 inh = inhibitors of human hexokinase HKDC1. Q2TB90. recombinant HKDC1, G6PDH/diaphorase resazurin coupled fluorescence. inhibition, % at 20 µM. 340,000 tested, 0.16% active. AID 493160;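 active = inhibition above about 35% when tested at 20 µM, limit read from the data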;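 note: plate controls were DMSO wells with enzyme for no effect and DMSO wells lacking enzyme for full effect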
Target sequence (Q2TB90 whole entry, looked up): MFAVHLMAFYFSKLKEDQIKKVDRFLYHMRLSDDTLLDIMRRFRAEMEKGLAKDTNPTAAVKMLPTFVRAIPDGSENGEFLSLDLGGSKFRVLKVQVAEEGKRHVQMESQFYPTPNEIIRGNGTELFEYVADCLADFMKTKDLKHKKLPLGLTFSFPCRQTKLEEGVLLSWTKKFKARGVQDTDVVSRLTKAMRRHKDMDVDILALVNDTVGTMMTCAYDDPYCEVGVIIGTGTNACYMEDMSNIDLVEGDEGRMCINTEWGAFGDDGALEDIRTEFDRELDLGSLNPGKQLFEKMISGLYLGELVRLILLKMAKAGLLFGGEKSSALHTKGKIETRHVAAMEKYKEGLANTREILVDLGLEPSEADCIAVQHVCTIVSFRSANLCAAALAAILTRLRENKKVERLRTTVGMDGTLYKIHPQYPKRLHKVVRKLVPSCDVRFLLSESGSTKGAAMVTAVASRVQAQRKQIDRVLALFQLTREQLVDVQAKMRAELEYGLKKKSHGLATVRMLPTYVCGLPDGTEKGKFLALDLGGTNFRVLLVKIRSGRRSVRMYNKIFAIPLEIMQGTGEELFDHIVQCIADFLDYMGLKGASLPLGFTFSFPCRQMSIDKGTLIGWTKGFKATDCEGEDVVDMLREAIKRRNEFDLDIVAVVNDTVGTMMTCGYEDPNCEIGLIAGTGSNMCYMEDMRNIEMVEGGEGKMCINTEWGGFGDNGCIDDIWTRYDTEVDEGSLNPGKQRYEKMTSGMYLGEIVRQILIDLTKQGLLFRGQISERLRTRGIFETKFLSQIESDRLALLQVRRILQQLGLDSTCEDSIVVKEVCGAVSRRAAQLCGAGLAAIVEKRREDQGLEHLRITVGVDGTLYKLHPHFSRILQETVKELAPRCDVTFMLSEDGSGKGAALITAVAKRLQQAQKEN
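Assay system – recombinant HKDC1 (HK5) hexokinase enzyme, produced in-house · Input – HKDC1 at 5 µg/mL · Reagent – glucose plus 1 mM ATP as hexokinase substrates · Timing – 90 min reaction incubation at room temperature, dark · Measured by – G6PDH/diaphorase-coupled fluorescence, 1 mM NADP, 100 µM resazurin, 525/613 nm · Benchmarks – DMSO-enzyme wells negative, buffer-substituted wells positive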
hiPSC survival = hiPSC single-cell survival enhancement; ATPlite luminescence; 100% = ROCK inhibitor wells, 0% = DMSO; survival enhancement, % at 20 µM; 360,000 tested, 0.044% active; AID 602274; in the data active = survival enhancement above about 18%;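 note: cells exposed to compounds for 16 hours before the ATP read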
APOBEC3A inh = inhibitors of human APOBEC3A DNA deaminase; inhibition, % at 20 µM; recombinant A3A, FAM/TAMRA ssDNA deamination fluorescence; 330,000 tested, 0.41% active;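 active = at least 40% inhibition at 20 µM here, with at most 30% in a related deaminase screen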;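 note: plate controls were A3A with DMSO for no effect and wells lacking A3A enzyme for full effect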
PfGluPho conf = confirmation of Plasmodium falciparum G6PD inhibitors; inhibition, % at 20 µM; 2,400 tested, 34% active; AID 504753; shares compounds with PfGluPho inh; recombinant PfGluPho, NADPH-diaphorase-resazurin fluorescence;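 active = inhibition of at least 50% at 20 µM in any single replicate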;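 note: 0% = DMSO with substrate and 100% = DMSO lacking glucose-6-phosphate substrate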
Diaph ctr 10uM = counter-screen for P. falciparum G6PD inhibitors: diaphorase inhibitors, oxidizers | 820 tested, 39% active | diaphorase-coupled resazurin reduction, fluorescence, NADPH 10 uM | inhibition, % at 20 µM | shares compounds with PfGluPho inh;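 active = average inhibition reaching 50% or more with the compound at 20 µM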;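 note: resorufin red fluorescence formed as diaphorase reduces resazurin using NADPH; 0% = DMSO with enzyme and 100% = DMSO without enzyme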
Diaph ctr 30uM = diaphorase inhibition or oxidation at 30 uM NADPH; shares compounds with PfGluPho inh; AID 504863; inhibition, % at 20 µM; Diaphorase/resazurin coupled assay, resorufin fluorescence; 820 tested, 29% active;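 active = inhibition averaging 50% or more, tested at 20 µM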;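 note: 0% = DMSO with enzyme and 100% = DMSO wells lacking diaphorase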
Starred values were filed as active, the others as inactive; . = not tested or not shown. Most compounds without a hit are left out; they make up all but 1.4% or so of the library.

SMILES | APOBEC3G inh | PfGluPho inh | HKDC1 inh | hiPSC survival | APOBEC3A inh | PfGluPho conf | others
O=C(NCc1ccccc1F)c1cc(=O)[nH]c2ccccc12 | -3 | -6 | -6 | 0 | 2 | .
O/N=C(\Cn1ccnc1)c1ccccc1 | . | -13 | 3 | -1 | . | .
COCCn1c(SCC(=O)Nc2cccc(C)n2)nnc1-c1ccco1 | -2 | -1 | -3 | 0 | 0 | .
CCNC1=C(Cl)C(=O)c2ccccc2C1=O | -2 | -105 | -3 | 3 | 7 | .
Nc1ccc2c(c1)C(=O)C(=O)c1ccccc1-2 | 16 | 108* | 2 | -6 | 6 | 89* | Diaph ctr 10uM=77*;Diaph ctr 30uM=90*
Nc1c(C(=O)N2CCOCC2)sc2nc(N3CCOCC3)c3c(c12)CCCC3 | 40 | 66* | 3 | 0 | -5 | -5
Oc1ccc(N2CCN(c3ncnc4sc(-c5ccccc5)cc34)CC2)cc1 | . | 72* | 4 | -1 | . | 23
COc1cccc(C(=O)Nc2nnc(S(=O)(=O)N(C)Cc3ccc(F)cc3)s2)c1 | 2 | 80* | 0 | -1 | 0 | 48
COCCN1C(=O)/C(=C2/C(=O)N(CC(=O)Nc3ccccc3Cl)c3ccccc32)SC1=S | 1 | -13 | 0 | 2 | 1 | .
CN(C)Cc1ccccc1Sc1cccc2ccccc12 | . | 19 | -4 | -1 | . | .
CCOC(=O)CN1C(=O)N[C@@H](CCc2ccccc2)[C@@H](C(=O)OC)[C@H]1C | -14 | -5 | -4 | -1 | -5 | .
O=c1c(Br)ccc(Br)cc1Br | . | 66* | 32 | 5 | . | 45
O=C(NC1CCCC1)c1cc2c(ccc3ccccc32)o1 | 4 | 72* | 0 | 0 | 2 | 20
COc1ccc(-c2c(C#N)c(SCC(N)=O)nc3c2CCCC3)cc1 | -1 | -6 | 6 | -3 | 0 | .
CC(C)C1=CC(=Nc2ccc(S(N)(=O)=O)cc2)C=C(C(C)C)C1=O | -4 | 76* | 17 | 0 | 1 | 36
NS(=O)(=O)c1ccc(CCNC(=O)c2ccc[nH]c2=S)cc1 | 28 | 31 | -2 | 2 | -3 | .
CCN(CC)c1ccc(N)cc1S(=O)(=O)Nc1ccccc1OC | 35 | 67* | -9 | 0 | 6 | 35
CC1(C)CC(=O)C=C(c2n[nH]nc2-c2ccccc2)C1 | . | 4 | . | -2 | . | .
CCc1nc2ccc(C(=O)N(C)Cc3ccccc3)cn2c1N(C)Cc1ccc(OC)cc1 | . | . | . | -1 | . | .
CC1CCc2[nH]c3ccc(C(=O)N(C)CC(=O)Nc4ccccc4C(F)(F)F)cc3c2C1 (stereo not drawn) | -3 | 110* | 5 | 0 | -7 | 63* | Diaph ctr 10uM=53*;Diaph ctr 30uM=34
O=C(Nc1ccc(OCC(F)(F)C(F)F)c(C(F)(F)F)c1)c1ccc(Cl)cc1 | 1 | 86* | 3 | -1 | 2 | -2
CSC1SCC2C(=O)N(C)C(C(C)C)C(=O)OCC(NC(=O)c3cnc4ccccc4n3)C(=O)NC(C)C(=O)N(C)C1C(=O)N(C)C(C(C)C)C(=O)OCC(NC(=O)c1cnc3ccccc3n1)C(=O)NC(C)C(=O)N2C (stereo not drawn) | . | 59* | 14 | -1 | . | 8
Cc1ccc(OCc2nnc(NC(=O)c3ccco3)s2)cc1 | -1 | -22 | -3 | 5 | 1 | .
O=C(CSc1nnc(-c2ccncc2)o1)Nc1cc(Cl)ccc1C(=O)O | -4 | 60* | -1 | 3 | -4 | 28
N#CC1=C2SCN(c3ccccc3)CN2C(=O)CC1c1ccccc1Cl (stereo not drawn) | 57* | 74* | 6 | -1 | -1 | 13
SMILES | APOBEC3G inh | PfGluPho inh | HKDC1 inh | hiPSC survival | APOBEC3A inh | PfGluPho conf | others
COc1ccccc1/C=N/NC(=O)CSc1cc(C)nc2ccccc12 | 8 | 83* | -1 | 0 | -3 | 68* | Diaph ctr 10uM=69*;Diaph ctr 30uM=53*
COC(=O)Sc1nc(N2CCOCC2)c2c(c1C#N)CC(C)(C)OC2 | -5 | 50 | 5 | -1 | -2 | 21
N#CC1=C2SCN(Cc3ccco3)CN2C(=O)CC1c1c(F)cccc1Cl (stereo not drawn) | 2 | 66* | 3 | -1 | -1 | 22
COc1cc(CNc2ccc3[nH]c(=O)[nH]c3c2)ccc1OCc1ccccc1C | -6 | 46 | 2 | 0 | 0 | .
CC1(c2ccccc2)NC(=O)N(CC(=O)Nc2nc(-c3ccccn3)cs2)C1=O (stereo not drawn) | -8 | 34 | -1 | 0 | 0 | .
CC1=C(C)CS(=O)N(S(=O)(=O)c2ccc(Cl)cc2)C1 (stereo not drawn) | 8 | 60* | 9 | 0 | -9 | 49* | Diaph ctr 10uM=2;Diaph ctr 30uM=3
COC(=O)c1ccc(Cl)c(NC(=O)CN(c2ccccc2)S(=O)(=O)c2ccc(OC)cc2)c1 | -6 | 76* | -3 | -1 | -2 | -18
O=S(=O)(Cc1ccccc1)N(O)c1ccccc1 | -4 | 86* | 0 | 0 | -6 | 84* | Diaph ctr 10uM=74*;Diaph ctr 30uM=53*
COc1ccccc1C(=O)NCCC(=O)Nc1ccc(S(=O)(=O)N2C(C)CCCC2C)cc1 (stereo not drawn) | -8 | 7 | 0 | -3 | 1 | .
Cc1ccc(C(=O)COC(=O)c2c(C)cc(=O)oc2C)cc1[N+](=O)[O-] | -8 | 67* | 9 | -2 | -4 | -13
C=C(CN(C)C)C(=O)c1cc(C)ccc1C | . | 79* | 6 | 0 | . | 47
OCCN1CCN(C(=S)c2ccc(Cl)c(Cl)c2)CC1 | 38 | 64* | -3 | -2 | 0 | 53* | Diaph ctr 10uM=-13;Diaph ctr 30uM=-1
COc1cc(C2CC(=O)Oc3cc(C)cc(C)c32)cc(OC)c1OC (stereo not drawn) | 0 | -2 | 1 | 2 | -3 | .
COc1cc(C(=O)ON=C2C=C(C)C(=O)C(C)=C2)cc(OC)c1OC | -6 | 80* | -6 | -1 | -3 | 64* | Diaph ctr 10uM=-1;Diaph ctr 30uM=8
Cc1ccc(NC(=O)CN(C)C(=O)c2ccc3[nH]c4c(c3c2)CC(C)CC4)cc1 (stereo not drawn) | -6 | 18 | -1 | 0 | -4 | .
CC(C)=CCC/C(C)=C/C=N/NC(=O)c1ccccc1[N+](=O)[O-] | -2 | 67* | 5 | 4 | 0 | 26
c1csc(-c2nc3nc4ccccc4nc3n2Cc2ccc3c(c2)OCO3)c1 | 1 | 72* | 9 | 0 | 0 | 35
CCn1c(SCC(=O)c2cc(C)n(-c3ccc(C(=O)OC)cc3)c2C)nnc1-c1cccnc1 | -1 | 90* | 0 | -4 | -2 | 37
CCC(CN(C)C)Oc1cc(NCc2ccccc2)c2ncn(C(C)C)c2c1 (stereo not drawn) | 13 | 58 | 21 | -3 | -4 | .
O=[N+]([O-])c1ccc(Sc2cccc3cccnc23)c([N+](=O)[O-])c1 | -6 | 148* | -30 | 1 | -1 | 99* | Diaph ctr 10uM=71*;Diaph ctr 30uM=61*
COc1ccccc1/C=N/NC(=O)CC(=O)NCc1ccccc1 | -3 | 105* | -4 | -1 | 0 | 86* | Diaph ctr 10uM=93*;Diaph ctr 30uM=82*
O=C(CN1CCN(S(=O)(=O)N2CCCCC2)CC1)Nc1ccc(Br)cc1 | 9 | -3 | -2 | 0 | -4 | .
CCCCCC(=O)N/N=C/c1ccc([N+](=O)[O-])o1 | -5 | 11 | 7 | 0 | 0 | .
CCc1ccccc1N1CSC2=C(C#N)C(c3cc(OC)c(OC)cc3OC)CC(=O)N2C1 (stereo not drawn) | 46* | 67* | 10 | 2 | -3 | 26
CSc1ccc(OC2(C)CCN(Cc3ccc4c(c3)OCCO4)C2)cc1 (stereo not drawn) | . | . | . | 1 | . | .
COc1ccc(F)cc1-c1cc(C(=O)NCc2ccccc2)[nH]n1 | . | . | . | 4 | . | .

Screening results from PubChem.
